Tests used:
Set-up in all cases: scale not given: the % may be the effect or the level left
[1] = species: Rattus norvegicus; assay: Reduction in sterol level in CFE rat […] in serum at 0.1% of diet treated through diet for 6 days relative to control; assay type: functional
How it was run: (§1)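 Compound dissolved in methanol-chloroform (1:3 v/v), mixed into ground rat chow at 0.1, 0.05 or 0.025% (w/w), and solvent evaporated; controls received solvent-treated chow. Rats fed ad libitum with water for 6 days, then killed fed and bled. Serum sterols and triglycerides measured by autoanalyzer. Values given as percent of control, mean ± SE; significance by Student's t test.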

[2] = species: Rattus norvegicus; assay: Reduction in sterol level in CFE rat […] in serum at 0.05% of diet treated through diet for 6 days relative to control; assay type: functional; how it was run: as §1
[3] = species: Rattus norvegicus; assay: Reduction in sterol level in CFE rat […] at 0.025% of diet treated through diet for 6 days relative to control; assay type: functional, Serum; how it was run: as §1
[4] = species: Rattus norvegicus; assay: Reduction in triglyceride level in CFE rat […] in serum at 0.1% of diet treated through diet for 6 days relative to control; assay type: functional; how it was run: as §1
[5] = species: Rattus norvegicus; assay: Reduction in triglyceride level in CFE rat […] in serum at 0.05% of diet treated through diet for 6 days relative to control; assay type: functional; how it was run: as §1
[6] = species: Rattus norvegicus; assay: Reduction in triglyceride level in CFE rat […] at 0.025% of diet treated through diet for 6 days relative to control; assay type: functional, Serum; how it was run: as §1

SMILES | Activity [1] | Activity [2] | Activity [3] | Activity [4] | Activity [5] | Activity [6]
CCCCCCCCCCCC(CCOc1ccc(C(=O)O)cc1)N=[N+]=[N-] (stereo not drawn) | 76% | 89% | 105% | 55% | 60% | 98%
C=CCCCCCCCCCOc1ccc(C(=O)OC)cc1 | 90% | 94% | 97% | 58% | 52% | 65%
CCCCCCCC/C=C/CCCCCCCCOc1ccc(C(=O)OC)cc1 | 104% | 102% | 102% | 46% | 86% | 73%
CCCCCCCCCCCC(CCOc1ccc(C(=O)O)cc1)SCc1ccccc1 (stereo not drawn) | 92% | 100% | 109% | 69% | 79% | 92%
CCCCCCCCCCCC(CCOc1ccc(C(=O)O)cc1)SCC (stereo not drawn) | 83% | 93% | 95% | 44% | 74% | 68%
CCCCCCCCCCCC(Cl)CCOc1ccc(C(=O)OC)cc1 (stereo not drawn) | 84% | 87% | 100% | 45% | 53% | 80%
CCCCCCCCCCCC(CCOc1ccc(C(=O)OC)cc1)SC(C)=O (stereo not drawn) | 81% | 89% | 94% | 59% | 70% | 83%
COC(=O)c1ccc(OCCCCCCCCCCCO)cc1 | 92% | 94% | 94% | 72% | 86% | 140%
COC(=O)c1ccc(OCCCCCCCCCCCCCCCO)cc1 | 93% | 98% | 96% | 89% | 104% | 98%
COC(=O)c1ccc(OCCCCCCCCCCCOS(C)(=O)=O)cc1 | 91% | 105% | 105% | 72% | 81% | 79%
COCCCCCCCCCCCOc1ccc(C(=O)OC)cc1 | 104% | 96% | 93% | 36% | 69% | 77%
COC(=O)c1ccc(OCCCCCCCCCCCSC(C)=O)cc1 | 113% | 98% | 106% | 63% | 88% | 66%
CCSCCCCCCCCCCCOc1ccc(C(=O)OC)cc1 | 100% | 100% | 110% | 65% | 74% | 71%
CCCCSCCCCCCCCCCCOc1ccc(C(=O)OC)cc1 | 96% | 92% | 100% | 69% | 62% | 87%
COC(=O)c1ccc(OCCCCCCCCCCCSCc2ccccc2)cc1 | 87% | 85% | 91% | 58% | 49% | 64%
COC(=O)c1ccc(OCCCCCCCCCCCSC#N)cc1 | 160% | 102% | 102% | 145% | 94% | 80%
COC(=O)c1ccc(OCCCCCCCCCCCCl)cc1 | 102% | 108% | 110% | 41% | 81% | 94%
CCCCNCCCCCCCCCCCOc1ccc(C(=O)OC)cc1 | 96% | 95% | 102% | 114% | 88% | 104%
CCCCNCCCCCCCCCCCOc1ccc(C(=O)OC)cc1.Cl | 89% | 96% | 100% | 66% | 71% | 87%
CCCCNC(=O)CCCCCCCCCCOc1ccc(C(=O)OC)cc1 | 96% | 100% | 99% | 81% | 97% | 95%
CCCCCCCCCCCCCCCCOc1ccc(C(=O)OC2CCN(C)CC2)cc1 | 96% | 87% | 85% | 117% | 110% | 100%

SMILES | Activity [1] | Activity [2] | Activity [3] | Activity [4] | Activity [5] | Activity [6]
CCCCCCCCCCC/C=C/CCCOc1ccc(C(=O)OC)cc1 | 75% | 73% | 68% | 68% | 57% | 72%
CCCCCCCCCCCCC/C=C\COc1ccc(C(=O)OC)cc1 | 82% | 83% | 89% | 89% | 83% | 96%
CCCCCCCCCCCCCC#CCOc1ccc(C(=O)OC)cc1 | 89% | 83% | 89% | 57% | 66% | 78%
COC(=O)c1ccc(OCC(=O)C23CC4CC(CC(C4)C2)C3)cc1 | 89% | 96% | 97% | 100% | 82% | 88%
COC(=O)c1ccc(OCC2(C34CC5CC(CC(C5)C3)C4)SCCS2)cc1 | 93% | 89% | 94% | 112% | 83% | 94%
CCCCCCCCCCCC(=O)CCOc1ccc(C(=O)OC)cc1 | 81% | 93% | 100% | 61% | 61% | 78%
CCCCCCCCCCC/C(CCOc1ccc(C(=O)OC)cc1)=N/O | 64% | 67% | 74% | 32% | 43% | 53%
CCCCCCCCCCCC1OC1CCCOc1ccc(C(=O)OC)cc1 (stereo not drawn) | 84% | 89% | 103% | 65% | 64% | 74%
CCCCCCCCCCCCCCCCOc1ccc(C(=O)O)cc1Cl | 103% | 97% | 108% | 75% | 87% | 69%
CCCCCCCCCCCCCCCCOc1ccc(C(=O)O)cc1[N+](=O)[O-] | 103% | 101% | 95% | 122% | 120% | 93%
CCCCCCCCCCCCCCCCOc1c(Cl)cc(C(=O)O)cc1Cl | 103% | 105% | 98% | 103% | 89% | 100%
CCCCCCCCCCCCCCCCOc1c(I)cc(C(=O)O)cc1I | 93% | 85% | 94% | 105% | 86% | 96%
CCCCCCCCCCCCCCCCOc1c(C)cc(C(=O)O)cc1C | 97% | 89% | 78% | 82% | 79% | 68%
CCCCCCCCCCCC(O)CCOc1ccc(C(=O)O)cc1 (stereo not drawn) | 116% | 112% | 105% | 53% | 60% | 69%
CCCCCCCCCCCC(Cl)CCOc1ccc(C(=O)O)cc1 (stereo not drawn) | 60% | 69% | 72% | 47% | 53% | 59%
CCCCCCCCCCCC(S)CCOc1ccc(C(=O)O)cc1 (stereo not drawn) | 83% | 89% | 94% | 47% | 53% | 76%
CCCCCCCCCCCCCCCCOc1c(Br)cc(C(=O)OC)cc1Br | 82% | 94% | 94% | 88% | 103% | 96%
CCCCCCCCCCCCCCCCOc1c(Br)cc(C(=O)OC)cc1[N+](=O)[O-] | 97% | 93% | 93% | 95% | 101% | 113%
CCCCCCCCCCCC(CCOc1ccc(C(=O)OC)cc1)OS(=O)(=O)c1ccc(C)cc1 (stereo not drawn) | 98% | 103% | 102% | 86% | 91% | 91%
CCCCCCCCCCCCCCC(C)(CC)Oc1ccc(C(=O)O)cc1 (stereo not drawn) | 102% |  | 100% | 94% |  | 94%
CCCCCCCCCCCC(O)C(O)CCCOc1ccc(C(=O)O)cc1 (stereo not drawn) | 83% | 86% |  | 55% | 60% | 
